Compound activity deposited in PubChem BioAssay by several laboratories.
MBD2 inh: MBD2-methylated oligo binding inhibition; AID 686964; 370,000 compounds, 0.31% hits; TR-FRET, MBD2 binding to methylated oligonucleotide; Q9UBB5; inhibition, % at 4.4 µM; in the data active = inhibition above about 13%
Target sequence (Q9UBB5 whole entry, looked up): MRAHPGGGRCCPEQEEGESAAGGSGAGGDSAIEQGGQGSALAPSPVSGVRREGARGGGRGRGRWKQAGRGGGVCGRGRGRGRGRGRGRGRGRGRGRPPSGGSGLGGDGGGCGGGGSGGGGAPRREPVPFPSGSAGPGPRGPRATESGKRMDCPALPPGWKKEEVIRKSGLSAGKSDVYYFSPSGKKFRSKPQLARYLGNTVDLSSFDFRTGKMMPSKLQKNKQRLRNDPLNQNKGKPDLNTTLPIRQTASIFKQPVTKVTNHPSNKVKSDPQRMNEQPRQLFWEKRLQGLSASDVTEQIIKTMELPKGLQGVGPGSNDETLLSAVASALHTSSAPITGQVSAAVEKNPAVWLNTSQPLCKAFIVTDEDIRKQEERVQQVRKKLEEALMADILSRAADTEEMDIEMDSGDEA
Pemphigus Ab inh: inhibitors of pemphigus antibody binding to human desmoglein-3. P32926. 310,000 compounds, 0.48% hits. binding (percent of control), % at 10 µM. DSG3-coupled beads, scFv-anti-DSG3-GFP binding, flow cytometry; stronger effect = lower value;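 active = binding more than 3 SD below its plate's average and above zero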
HCV NS3 hel inh: inhibitors of Hepatitis C virus NS3 helicase; NS3 helicase DNA unwinding, Cy5 molecular beacon fluorescence; inhibition, % at 10.9 µM; 290,000 compounds, 0.56% hits;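 active = inhibition above the mean of all tested compounds plus 3 SD, set per campaign, cut at about 35% in these data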;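 note: 0% = DMSO wells and 100% = thioflavine S control wells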
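Compound dosing – single dose, 10.9 µM nominal final, DMSO 0.8% final · System – NS3 helicase fragment of HCV · Buffer or medium – MOPS pH 6.5, MgCl2, DTT, Tween20, BSA · Signal – Cy5 beacon fluorescence read at start and 1 h · Also added – annealed dual-labelled DNA beacon duplex, ATP-started · Schedule – 1 h at 25 °C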
UHRF1 MBD2 ctr: human UHRF1 methylated DNA binding inhibitors; Q96T88; UHRF1 binding to methylated oligo, TR-FRET; inhibition, % at 4.4 µM; 370,000 compounds, 0.75% hits; AID 687016; in the data active = inhibition above about 21%;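 note: UHRF1 SRA domain binding a hemimethylated CpG hairpin DNA probe; 0% = median of test compound wells and 100% = reference inhibitor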
DNMT1 inh: DNMT1 (human) enzyme inhibition. inhibition (reported as % activation of signal), % at 10 µM. 360,000 compounds, 0.83% hits. DNMT1 molecular beacon, Hinp1I cleavage, fluorescence. P26358; in the data active = inhibition above about 50%
SUMO1 PPI mod: alters human SUMO1 binding to SIM partners | P63165 | SUMO1 binding to a labelled peptide, TR-FRET, 1 h | inhibition, % at 20 µM | 360,000 compounds, 0.33% hits | AID 602429; in the data active = inhibition above about 37%
Target sequence (P63165 whole entry, looked up): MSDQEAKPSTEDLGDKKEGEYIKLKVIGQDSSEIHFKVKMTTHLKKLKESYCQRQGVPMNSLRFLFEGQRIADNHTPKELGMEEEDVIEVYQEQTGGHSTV
DNMT1 confirm: confirmation of human DNMT1 inhibitors. shares compounds with DNMT1 inh. inhibition, % at 10 µM. 2,300 compounds, 8% hits. DNMT1 molecular beacon HinP1I cleavage, fluorescence;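 active = average inhibition of at least 30% in the single-concentration confirmation test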
Beacon interf: shows spectral interference in the DNMT1 beacon assay. shares compounds with DNMT1 inh. DNMT1 molecular beacon spectral interference counterscreen, fluorescence 485/520. activation (fluorescence interference), % at 10 µM. 2,300 compounds, 1% hits. AID 602387;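 active = activation of at least 30% at 10 µM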;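 note: DNMT1 catalytic domain with a HinP1I cleavage step and a FAM/dabcyl DNA beacon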
* = called active by the depositor; . = no result given; ! = not confirmed by another sample. A selection: hits, their analogues and other compounds. The true share with any hit is near 2.5%.

SMILES	MBD2 inh	Pemphigus Ab inh	HCV NS3 hel inh	UHRF1 MBD2 ctr	DNMT1 inh	SUMO1 PPI mod	DNMT1 confirm	Beacon interf
Cc1ccc(NC2=NC(c3ccc(C)cc3)n3c(nc(C)cc3=O)N2)cc1 (stereo not drawn)	-4	105	-3	-4	0	-1	.	.
O=C(NCC1CCCN(Cc2cccc(C(F)(F)F)c2)C1)c1ccc(F)cc1 (stereo not drawn)	0	92	-7	0	132*	-3	2	0
O=C(CCN1CCc2ccccc21)c1ccc2c(c1)OCCO2	1	89	2	2	54*	-10	2	1
Cc1cccc(NC(=O)c2cc(-c3cc(C)ccc3O)n[nH]2)c1	-5	96	0	0	5	0	.	.
COc1cc(C)cc(C(=O)O)c1C1=C(O)c2cccc(O)c2C(=O)C1=O	-2	98	.	23*	66*	7	17	-2
Cc1cc(C)cc(N2CN=c3s/c(=C\c4ccco4)c(=O)n3C2)c1	-8	97	15	-4	-1	-8	.	.
COc1ccc(-c2noc(CCCCC(=O)N3CCN(c4cc(C)ccc4C)CC3)n2)cc1	-7	112	.	-1	-7	3	.	.
OCC1(Cc2ccccc2C(F)(F)F)CCN(Cc2ccccc2)CC1	2	100	-4	4	2	-1	.	.
O=C(NCCCN1CCOCC1)c1onc(CSc2ccccn2)c1C(=O)NCCCN1CCOCC1	2	99	.	5	0	0	.	.
COc1cc2c(C#N)c(N3CCCCC3)nc(N)c2c(N)n1	-2	112	12	-13	65*	52*	8	9
CCCC(=O)Nc1ccc(-c2nc3cc(C)c(C)cc3o2)cc1	2	125	11	1	56*	-1	-1	-5
Fc1ccc(Nc2nc(-c3ccncc3)nc3ccccc23)cc1F	-5	95	-6	-1	56*	19	7	1
CC(Sc1ccccc1)C(=O)NN=C1CCCC1 (stereo not drawn)	-4	104	-9	-1	-3	3	.	.
C[c-]1[c-](C)[c-](C)[c-](C)[c-]1C.[Fe].c1cc2nccc(N3CCCC3)[c-]2c1 (stereo not drawn)	5	80*!	.	14	102*!	120*	4	4
O=C(O)CCNc1ccc(Cl)cc1	1	111	-12	1	19	1	.	.
Cc1ccc(/C=C/C(=O)N2CCc3ccccc32)o1	13	116	28	31*	86*	-3	8	2
Cc1ccc(C(=O)Nc2cccc(C(F)(F)F)c2)cc1Nc1cncnc1	7	114	3	-1	7	0	.	.
O=C(CN(c1ccc(Cl)cc1)S(=O)(=O)c1ccc(Cl)c([N+](=O)[O-])c1)NCCc1ccccc1	0	98	-5	0	5	-3	.	.
Cc1cc(C)c(NC(=O)CSc2nc(COc3ccccc3)nc3ccccc23)c(C)c1	-1	99	1	2	70*	-4	0	-7
CCOc1ccc(C(=O)N/N=C/c2cc([N+](=O)[O-])cs2)cc1	-1	92	13	-3	48	-5	2	2
CCc1ccc(NC(=O)Cn2c(=O)c3cccn3c3ccccc32)cc1	0	129	-35	-4	55*	-1	5	1
CC(=O)NN1C(=O)/C(=C/c2ccc(Br)o2)SC1=S	2	103	11	10	88*	24	13	5
COCCNC(=O)c1ccc(S(=O)(=O)N2CCCc3ccccc32)cc1	-7	106	5	0	-1	6	.	.
OCCN(CCCn1c(C(F)(F)F)nc2ccccc21)c1nc(CN2CCCCC2)cs1	4	106	10	0	-8	0	.	.
COc1ccc2c(c1)c(=O)oc1cc(OCC(=O)N3CCc4ccccc4C3)ccc12	21*	92	11	39*	105*	24	17	-2
SMILES	MBD2 inh	Pemphigus Ab inh	HCV NS3 hel inh	UHRF1 MBD2 ctr	DNMT1 inh	SUMO1 PPI mod	DNMT1 confirm	Beacon interf
NNC(=O)c1nc[nH]c1C(=O)Nc1ccccc1	6	100	-8	2	66*	2	0	16
Cc1cccc(NC(=O)Cn2c(O)c(N=NC(=O)c3ccccc3O)c3ccccc32)c1	1	101	-3	6	88*	-8	15	-3
CCCCCCCCN1C(=O)[C@@H](CC(=O)NCCC(C)C)C[C@@]2(C(=O)OC)C1=C[C@H](C(C)C)O[C@@H]2C1CC1	-7	.	.	-3	.	.	.	.
CC(/C=N/NC(=O)c1ccccc1C)=C\c1ccccc1	-4	101	.	0	3	-12	.	.
Cc1ccc(C(=O)N[C@H](C(=O)OCc2cc(=O)n3c(n2)sc2ccccc23)C(C)C)cc1	9	98	5	3	84*	1	3	-1
CCOc1ccc(C(=O)NCC(=O)Nc2ccc3c(c2)OCO3)cc1OCC	0	101	.	-3	-10	-3	.	.
CCc1ccc(OCC(=O)NC(=S)Nc2ccc(F)cc2)c(Br)c1	5	91	-3	-3	8	1	.	.
CCN(CC)c1ccc(S(=O)(=O)N2CCOCC2)cc1NC(=O)CN1CCN(Cc2ccccc2)CC1	9	93	-10	7	58*	3	0	4
Cc1nn(-c2cccc(Cl)c2)c(Cl)c1/C=N/NC(=O)c1cccs1	-1	102	22	-1	72*	6	5	-1
O=C(NC1CCCCN(Cc2cccc(Cl)c2)C1=O)c1cccc(C(F)(F)F)c1 (stereo not drawn)	1	.	.	-3	.	.	.	.
CC1=NN(c2ccc(Cl)c(C(=O)O)c2)C(=O)C1	2	119	5	7	68*	41*	8	1
COCCCn1c(=S)[nH]c2sc3c(c2c1=O)CCCC3	-1	102	11	-2	-2	14	.	.
CN(C)S(=O)(=O)c1ccc(C(=O)Nc2nc(-c3ccccc3)c(C(=O)c3ccccc3)s2)cc1	0	108	4	-1	-4	-9	.	.
